According to ChEMBL document CHEMBL1153516, “Influence of the side chain next to C-terminal benzimidazole in opioid pseudopeptides containing the Dmt-Tic pharmacophore” (J Med Chem, 2009):
Non-standard residues stand in square brackets, D forms with d. Residues, ends and D or L forms follow the SMILES beside them. Dmt = Cc1cc(O)cc(C)c1C[C@H](N)C(=O)O; Tic = O=C(O)[C@@H]1Cc2ccccc2CN1

Target: Delta-type opioid receptor (Mus musculus, UniProt P32300)
Test: Antagonist activity against delta opioid receptor in mouse vas deferens assessed as effect on deltorphin 2-induced contraction
Type: functional, tissue-based
Conditions: read-out: pA2 (converted)
Procedure, shortened: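 pA2 was measured against the δ agonist deltorphin II in mouse vas deferens and determined by the Kosterlitz and Watt method.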

Chain of Delta-type opioid receptor (P32300 whole entry): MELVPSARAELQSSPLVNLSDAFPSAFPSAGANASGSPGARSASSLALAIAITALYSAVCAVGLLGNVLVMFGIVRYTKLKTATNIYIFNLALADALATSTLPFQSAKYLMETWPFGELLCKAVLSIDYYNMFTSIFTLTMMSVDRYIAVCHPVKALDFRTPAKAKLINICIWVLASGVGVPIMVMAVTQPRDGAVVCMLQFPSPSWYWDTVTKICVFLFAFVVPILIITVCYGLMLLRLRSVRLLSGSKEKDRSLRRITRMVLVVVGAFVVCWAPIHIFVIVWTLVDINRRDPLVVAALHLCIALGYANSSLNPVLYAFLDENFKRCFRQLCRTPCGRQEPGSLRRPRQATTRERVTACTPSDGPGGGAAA

Q: With `Cc1cc(O)cc(C)c1C[C@H](N)C(=O)N1Cc2ccccc2C[C@H]1C(=O)N[C@@H](Cc1ccccc1)C(=O)N[C@@H](Cc1ccccc1)C(=O)O` (H-[Dmt][Tic]FF-OH) as the molecule, how does the Kb read?
A: 0.2 nM
